Experimental data published in PubChem BioAssay AID651628 (The Scripps Research Institute Molecular Screening Center, 2012).
A number with no mark means an inactive call. The source made the active and inactive calls.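 Rule for the calls: active = at least one off-target enzyme showing weaker fluorescent probe labeling in any proteome panel; inactive = no off-target enzyme affected in any panel.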

tested on: Membrane Proteome; assay: anti-target inhibition in MCF7 proteome, late-stage follow-up, selectivity assay for PAD4 inhibitor project, cell lysate, gel-based fluorescence, soluble and membrane fractions (AID 651628); details: CA-Rh gel-based ABPP, anti-target count, at 10 µM, hits give high values
Procedure, shortened: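 System: MCF7 soluble or membrane proteome; amount: proteome protein concentration of 1 mg/ml; technique: in-gel fluorescence after SDS-PAGE; medium: DPBS; controls: DMSO-only reference; doses: compound at 10 or 50 µM; probe or stimulus: Chloroacetamide-rhodamine (CA-Rh) labelling probe, 10 µM; timing: compound pre-incubation 1 h, then probe labelling 1 h, both 25 °C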

SMILES | number of anti-targets
COC1=C(N)C(=O)c2ncccc2C1=O | 0
COC1=C(Br)C(=O)c2nc(-c3ccccn3)ccc2C1=O | > 5 (active)
COC1=C(N)C(=O)c2nc(-c3nc(C(=O)O)c(C)c(-c4ccc(OC)c(OC)c4O)c3N)ccc2C1=O | 0
O=C1C=C(Br)C(=O)c2ncccc21 | > 5 (active)
COC1=C(I)C(=O)c2nc(C#N)ccc2C1=O | > 5 (active)
COC1=CC(=O)c2nc(C#N)ccc2C1=O | > 5 (active)
NC1=CC(=O)c2cccnc2C1=O | 0
COC(=O)c1nc(C(=O)OC)c(NC(C)=O)c(-c2ccccc2Br)c1C | 0
NC1=CC(=O)c2ccc(-c3ccccn3)nc2C1=O | 0
COC(=O)c1cccc(-c2ccc3c(n2)C(=O)C(Br)=CC3=O)n1 | 0
NC1=CC(=O)c2ccc(-c3cccc(C(=O)O)n3)nc2C1=O | 0
COC(=O)c1cccc(-c2ccc3c(n2)C(=O)C(N)=CC3=O)n1 | 0
O=C1C(O)=C(O)C(=O)c2ncccc21 | 2 (active)
COC1=C(Br)C(=O)c2ncccc2C1=O | > 5 (active)
